High-throughput results: PubChem, several laboratories
ABCB1 block – blocks JC-1 efflux by human ABCB1 transporter; P08183; CCRF-Adr cells, flow cytometry; inhibition, % at 6.6 µM; 0.067% of 190,000 active; AID 1326; in the data active = inhibition above about 40%;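 also: higher value means more JC-1 retained so stronger ABCB1 efflux block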
ROMK primary – modulators of human ROMK potassium channel | 2% of 130,000 active | Tet-inducible ROMK, thallium flux fluorescence; actives lie on both sides | P48048 | B-score at 10 µM;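 active = signal ratio slope over the read window, or its plate-corrected B-score, at least 3 SD from the plate mean, either direction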;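 also: B-score of the F/F0 ratio slope over 7 to 12 s after thallium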
TRPML3 agonist – agonists of human TRPML3 channel | AID 1448 | 0.29% of 220,000 active | Q8TDD5 | HEK293 TRPML3-YFP, Fluo-8 calcium fluorescence; 100% = the carbachol control signal | activation, % at 3 µM;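 active = activation above its plate's cutoff, the mean activation of the plate's test wells plus 3 SD, cut at about 12% in these data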
Target sequence (Q8TDD5 whole entry, looked up): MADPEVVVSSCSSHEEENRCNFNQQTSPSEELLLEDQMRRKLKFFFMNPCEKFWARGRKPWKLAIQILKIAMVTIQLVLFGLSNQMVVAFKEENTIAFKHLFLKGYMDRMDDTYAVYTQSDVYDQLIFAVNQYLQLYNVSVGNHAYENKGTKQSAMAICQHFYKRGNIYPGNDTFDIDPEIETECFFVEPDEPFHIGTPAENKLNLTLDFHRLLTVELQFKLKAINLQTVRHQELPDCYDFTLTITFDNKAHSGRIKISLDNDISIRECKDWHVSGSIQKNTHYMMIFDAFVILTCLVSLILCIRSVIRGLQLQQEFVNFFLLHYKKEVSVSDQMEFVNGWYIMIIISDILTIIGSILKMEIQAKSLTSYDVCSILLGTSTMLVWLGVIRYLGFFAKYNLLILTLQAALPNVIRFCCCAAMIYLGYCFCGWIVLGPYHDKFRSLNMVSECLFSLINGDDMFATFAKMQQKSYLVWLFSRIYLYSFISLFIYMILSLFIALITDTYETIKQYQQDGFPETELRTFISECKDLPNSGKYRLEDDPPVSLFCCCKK
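system = HEK293 cells stably carrying human TRPML3-YFP | doses = one concentration, 3 µM nominal, 0.3% DMSO | timing = dye loading 1 h 37 °C then 30 min ambient, 125 s read | detection = Fluo-8 calcium dye fluorescence, ex 470-495, em 515-575 nm | benchmarks = high control carbachol 87 µM, low control DMSO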
TRPN1 ag – activates the zebrafish TRPN1 channel; HEK293 zebrafish TRPN1-YFP, Fluo-8 calcium fluorescence; 100% = response to 87 µM carbachol; AID 1424; activation, % at 3 µM; 0.18% of 220,000 active;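 active = activation above its plate's cutoff, the mean activation of test wells on that plate plus 3 SD, cut at about 19% in these data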
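Control set: carbachol 87 µM as high control, DMSO as low control; system: HEK293 stable line with zebrafish TRPN1-YFP; read-out: % activation versus carbachol response; detection: intracellular calcium fluorescence with Fluo-8; doses: single test compound dose, 3 µM nominal, 0.3% DMSO; schedule: dye 1 h 37 °C plus 30 min RT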
ABCG2 block – inhibitors of human ABCG2 transporter, ABCB1 counter-screen; Q9UNQ0; IgMXP3 cells, JC-1 efflux, flow cytometry; inhibition, % at 6.6 µM; 0.1% of 190,000 active; AID 1325;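 active = inhibition above 80%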
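Test system: IgMXP3 (ABCG2) plus far-red-tagged CCRF-Adr (ABCB1) cells. Reagent: JC-1 dye as substrate. Timing: 10 min exposure at 25 °C with rotation, no wash. Measured by: flow cytometric JC-1 green MFI at 530 nm. Read-out: percent efflux inhibition, scaled nicardipine 100% to DMSO 0%. Control set: nicardipine and DMSO wells.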
Biofilm kill mix – mixture kills Candida albicans biofilm cells | C. albicans biofilm persisters + clotrimazole, fluorescence viability; primary screen in compound mixtures of four per well | inhibition, % at 7.6 µM | 0.02% of 120,000 active | AID 1242;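 active = inhibition above 30.3% in the primary screen of four-compound pools, then above 30% when the compound was retested; inconclusive = passed the primary limit but could not be retested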;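 also: compounds exposed to preformed 24 h biofilms for 48 h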
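Incubation: 24 h biofilm formation, then 48 h compound exposure, 37 °C | Material: C. albicans biofilms | Buffer or medium: RPMI/MOPS medium, pH 7.0 | Measured by: 2-h Alamar Blue fluorescence, 535/590 nm excitation/emission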
ROMK retest – confirmation of human ROMK potassium channel modulators; shares compounds with ROMK primary; ROMK thallium flux, fluorescence ratio; stronger effect = lower value; normalized thallium flux (F/F0 slope) at 10 µM; 54% of 3,000 active; AID 1917;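 active = Flux at 10 µM at least 3 SD below or above vehicle control mean in one or both replicates; inconclusive = no clear call, values can overlap the other calls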
Large screens that a line does not name were inactive (follow-up assays come after a bar, where shown). The sample as a whole holds a higher share of hits than the screen did.

CCOc1ccccc1C(=O)NCC(=O)OCC(=O)NCCc1ccc(S(N)(=O)=O)cc1	ROMK primary -2.8 (no result: Biofilm kill mix) | ROMK retest inactive
CC(C)c1ccc(-n2c(-c3ccccc3)c[n+]3c2CCc2ccccc2-3)cc1	ROMK primary -6, Biofilm kill mix 35 | ROMK retest 0.041
CCOc1ccc(CSC(=N)N)cc1Cl	none (no result: ABCB1 block, ROMK primary, ABCG2 block)
CCCn1c(NC(=O)c2cccc(S(=O)(=O)N3CCCC3)c2)nc2ccccc21	none (no result: ROMK primary, Biofilm kill mix) | ROMK retest inactive
Cn1c(CCNC(=O)c2ccc(Cl)c(Cl)c2)nnc1SCc1ccc(Cl)c(Cl)c1	none (no result: ROMK primary, Biofilm kill mix) | ROMK retest inactive
O=C(OCC#CCSc1nnc(-c2ccccc2)o1)c1cccs1	none (no result: Biofilm kill mix) | ROMK retest 0.058
Cc1[nH][nH]c(=O)c1/C=N/N1CCOCC1	none
Cc1ccc(C(=O)NCC#N)cc1	none
O=C(NCc1nnc(SCc2ccc(C(F)(F)F)cc2)n1-c1ccccc1)C12CC3CC(CC(C3)C1)C2	none
O=c1[nH]c(=O)n(C2CCCCCC2)c(O)c1C=NCc1ccc(F)cc1	none (no result: ROMK primary, Biofilm kill mix)
CC1CCN(c2cc(N)c(Cl)cc2[N+](=O)[O-])CC1	none (no result: ROMK primary, Biofilm kill mix) | ROMK retest 0.069
Cc1cc(Cl)c(S(=O)(=O)Nc2ccon2)cc1OCC(=O)NC1CCCCC1	none (no result: ROMK primary, Biofilm kill mix)
CCOC(=O)c1ccc[n+](C(C)C(=O)c2ccc(-c3ccccc3)cc2)c1 (centres undefined)	none
CNC(=O)c1sccc1-n1cccc1	ROMK primary 2.9 (no result: Biofilm kill mix) | ROMK retest inactive
CCNC(=O)c1ccccc1NC(=O)c1cccc(S(=O)(=O)N2CCC(C)CC2)c1	none (no result: ROMK primary, Biofilm kill mix) | ROMK retest inactive
COc1ccc(/C=C/C(=O)Nc2ccc(OC)nc2)cc1	none
CCOc1c(Nc2ccc(C(C)C)cc2)c(=O)c1=O	none (no result: ABCB1 block, ABCG2 block)
N#CC(C#N)=Cc1ccc(OCC(=O)N2CCOCC2)cc1	none (no result: ROMK primary)
Cc1occc1C(=O)N1CCN(Cc2ccccc2)CC1	none (no result: Biofilm kill mix)
Cc1cc(Cl)c(S(=O)(=O)N2CCN(c3ccc(F)cc3)CC2)cc1OCC(N)=O	none (no result: ROMK primary, Biofilm kill mix)
CO/N=C\CC(=O)Nc1ccc(Cl)c(Cl)c1	ROMK primary 4.7 | ROMK retest inactive
O=C(OCC#CCSc1nnc(-c2cccc3ccccc23)o1)c1cccs1	none (no result: Biofilm kill mix)
COCCCN=C1NN=C(c2cc(C)n(Cc3ccco3)c2C)CS1	ROMK primary 1.3 | ROMK retest inactive
CS(=O)(=O)c1ccc(S(=O)CC(=O)OCc2ccccc2)c([N+](=O)[O-])c1 (centres undefined)	ROMK primary -5.3 | ROMK retest 0.053
CN1C(=O)N(C)c2ccc(C=O)c3cccc1c23	ROMK primary -3.4 | ROMK retest 0.068
CC(NC(=O)c1ccccc1)c1ccc(F)cc1 (centres undefined)	none
CN(Cc1ccon1)C(=O)CC1C(=O)NCCN1CC1CCCCC1 (centres undefined)	none
CCOC(=O)CN1C=C(c2ccc3ccccc3n2)C(C[N+](=O)[O-])c2ccccc21 (centres undefined)	ROMK primary -3.8 (no result: Biofilm kill mix) | ROMK retest 0.049
O=C(NNC(=S)Nc1ccc(F)cc1)C1[C@H]2CCCC[C@@H]12 (some centres undefined)	none (no result: ABCB1 block, ROMK primary, ABCG2 block)
CCOC(=O)NC(Nc1ccc(C)cn1)(C(F)(F)F)C(F)(F)F	none (no result: Biofilm kill mix)
CCN1C(=O)c2cccc3c(S(=O)(=O)Nc4ccncc4)ccc1c23	ROMK primary 2.3 (no result: Biofilm kill mix) | ROMK retest inactive
CCC(C)Oc1ccccc1C1CC(=O)NC2=C1C(=O)CCC2 (centres undefined)	ROMK primary 2.8 (no result: Biofilm kill mix) | ROMK retest inactive
COc1cc(CN2CCN(Cc3ccc([N+](=O)[O-])cc3)CC2)c([N+](=O)[O-])cc1OC	ROMK primary -4.3 | ROMK retest 0.044
COc1ccc(NC(=O)CCC(=O)N(Cc2ccc(OC)c(OC)c2)c2nccs2)c(OC)c1	none
Nc1ccc2c(c1)C(=O)C(=O)c1ccccc1-2	ROMK primary -5.6 (no result: Biofilm kill mix) | ROMK retest 0.037
COc1ccc(NC(=O)Cc2ccccc2)cn1	none
Brc1ccc2ncnc(Nc3ccc(N4CCOCC4)cc3)c2c1	none (no result: ROMK primary, Biofilm kill mix)
Cc1ccc(C(=O)NC(C#N)=C(Cl)Cl)cc1	none | ROMK retest 0.061
CCOC(=O)c1cc(-c2ccccc2)n(CC(=O)Nc2cccc(OC)c2)c1C	ROMK primary -4.8 | ROMK retest inactive
O=C1OC(c2cccs2)=N/C1=C\c1ccc(-c2cccc(Cl)c2)o1	none (no result: ROMK primary, Biofilm kill mix) | ROMK retest 0.052
COCCNC(=O)CN1C(=O)COc2ccc(Cl)cc21	none | ROMK retest inactive
